For twelve compounds, MIC results are on record in ChEMBL document CHEMBL4406852, “Combating fluconazole-resistant fungi with novel β-azole-phenylacetone derivatives” (Eur J Med Chem, 2019).

Holding throughout (type): functional
The test system of assay [1] is Candida albicans. Briefly: Antifungal activity against Candida albicans GIM 2.194 assessed as reduction in fungal growth incubated for 24 hrs by serial dilution method. The conditions noted are these: GIM 2.194, 24 h. The gist of the method:
(§1)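 MIC by CLSI broth microdilution in RPMI 1640 buffered to pH 7.0 with MOPS. Compounds dissolved in DMSO and serially diluted to final 0.03–16 or 0.125–64 µg/mL. Inoculum 1–5 × 10^3 CFU/mL. Incubation 35 °C, 24 h. Drug-free growth and fungus-free blank controls. MIC is the lowest concentration preventing visible growth.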

Assay [2] concerns Candida albicans. Briefly: Antifungal activity against fluconazole-resistant Candida albicans CaR assessed as reduction in fungal growth incubated for 24 hrs by serial dilution method. Put shortly: (§2)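 Fluconazole-resistant C. albicans clinical isolates (17# and CaR from AIDS patients; 632, 901, 904 from clinic) tested by CLSI broth dilution MIC in RPMI 1640 buffered to pH 7.0 with MOPS. Compounds dissolved in DMSO, serially diluted to final 0.03–16 or 0.125–64 μg/mL; inoculum 1–5 × 10^3 CFU/mL; 35 °C, 24 h. MIC = lowest concentration inhibiting visible growth; fluconazole and itraconazole as controls.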

Assay [3] concerns Candida albicans. Nature of the assay: Antifungal activity against Candida albicans SC5314 assessed as reduction in fungal growth incubated for 24 hrs by serial dilution method. The conditions noted are these: SC5314, 24 h. Put shortly:
as §1

Assay [4] concerns Candida albicans. Briefly: Antifungal activity against fluconazole-resistant Candida albicans 904 assessed as reduction in fungal growth incubated for 24 hrs by serial dilution method. The conditions noted are these: Candida albicans, 904, 24 h. The gist of the method:
as §2

The subject of assay [5] is Candida albicans. Nature of the assay: Antifungal activity against fluconazole-resistant Candida albicans 632 assessed as reduction in fungal growth incubated for 24 hrs by serial dilution method. To be noted: Candida albicans, 632, 24 h. Put shortly:
as §2

For assay [6], the system named is Candida albicans. Nature of the assay: Antifungal activity against fluconazole-resistant Candida albicans 17 assessed as reduction in fungal growth incubated for 24 hrs by serial dilution method. To be noted: Candida albicans, 17, 24 h. The gist of the method:
as §2

For assay [7], the system named is Candida tropicalis. Briefly: Antifungal activity against Candida tropicalis GIM 2.183 assessed as reduction in fungal growth incubated for 24 hrs by serial dilution method. The conditions noted are these: GIM 2.183, 24 h. Put shortly:
as §1

The subject of assay [8] is Candida parapsilosis. Nature of the assay: Antifungal activity against Candida parapsilosis GIM 2.190 assessed as reduction in fungal growth incubated for 24 hrs by serial dilution method. To be noted: Lodderomyces parapsilosis, GIM 2.190, 24 h. Put shortly: as §1
For assay [9], the system named is Nakaseomyces glabratus. Briefly: Antifungal activity against Candida glabrata assessed as reduction in fungal growth incubated for 24 hrs by serial dilution method. The gist of the method:
as §1

In assay [10] the test system is Candida albicans. Briefly: Antifungal activity against fluconazole-resistant Candida albicans 901 assessed as reduction in fungal growth incubated for 24 hrs by serial dilution method. The conditions noted are these: Candida albicans, 901, 24 h. Put shortly:
as §2

Usually MIC stands for the lowest concentration found to suppress growth.

Values after ≈ are worked out from the molar mass of the structure shown.

Turning to `O=C(NC(Cn1ccnc1)C(=O)c1cccc(F)c1)c1ccc(-c2ccccc2)cc1F` (stereo not drawn), the MIC in assay [1] was 0.5 µg/mL (≈ 1.16 µM); in assay [2], 2 µg/mL (≈ 4.64 µM); in assay [3] it was 0.125 µg/mL (≈ 0.29 µM); in assay [4] it was 32 µg/mL (≈ 74.2 µM); in assay [5], more than 64 µg/mL; in assay [6] it was 4 µg/mL (≈ 9.27 µM). Also, the MIC worked out at 0.5 µg/mL (≈ 1.16 µM) in assay [7], 0.5 µg/mL (≈ 1.16 µM) in [8], 2 µg/mL (≈ 4.64 µM) in assay [9] and 2 µg/mL (≈ 4.64 µM) in assay [10].

On to `O=C(NC(Cn1ccnc1)C(=O)c1ccccc1)c1ccc(-c2ccccc2F)cc1` (stereo not drawn), for which the MIC in assay [1] was found to be 1 µg/mL (≈ 2.42 µM); in assay [3], 0.5 µg/mL (≈ 1.21 µM); in assay [7] it was 0.25 µg/mL (≈ 0.605 µM); in assay [8] it was 2 µg/mL (≈ 4.84 µM); in [9], 1 µg/mL (≈ 2.42 µM).

As to `O=C(NC(Cn1ccnc1)C(=O)c1cccc(Cl)c1)c1ccc(-c2ccccc2)c(F)c1` (stereo not drawn), the MIC in assay [1] is 0.125 µg/mL (≈ 0.279 µM); in [2] it was more than 64 µg/mL; in [3] it was 0.06 µg/mL (≈ 0.134 µM); in assay [4] it was 4 µg/mL (≈ 8.93 µM); in [5], 4 µg/mL (≈ 8.93 µM); in assay [6], more than 64 µg/mL. The MIC was found to be 0.125 µg/mL (≈ 0.279 µM) in assay [7], 0.5 µg/mL (≈ 1.12 µM) in assay [8], 0.25 µg/mL (≈ 0.558 µM) in [9] and 4 µg/mL (≈ 8.93 µM) in assay [10].

For the compound `O=C(NC(Cn1ccnc1)C(=O)c1ccccc1)c1ccc(-c2ccccc2)c(Cl)c1` (stereo not drawn), the MIC in assay [1] is more than 16 µg/mL; in assay [3] it was more than 16 µg/mL; in assay [7], more than 16 µg/mL; in assay [8] it was more than 64 µg/mL; in [9], more than 64 µg/mL.

Regarding `O=C(NC(Cn1ccnc1)C(=O)c1cccc(F)c1)c1ccc(-c2ccccc2)c(F)c1` (stereo not drawn), the MIC in assay [1] is 0.25 µg/mL (≈ 0.579 µM); in assay [2], more than 64 µg/mL; in assay [3] it was 0.125 µg/mL (≈ 0.29 µM); in assay [4], 0.5 µg/mL (≈ 1.16 µM); in assay [5], 1 µg/mL (≈ 2.32 µM); in assay [6], more than 64 µg/mL. For the same compound, the MIC was determined as 1 µg/mL (≈ 2.32 µM) in assay [7], 1 µg/mL (≈ 2.32 µM) in assay [8], 2 µg/mL (≈ 4.64 µM) in assay [9] and 0.25 µg/mL (≈ 0.579 µM) in assay [10].

With `Cc1cc(C(=O)NC(Cn2ccnc2)C(=O)c2ccccc2)ccc1-c1ccccc1` (stereo not drawn), the MIC is more than 16 µg/mL in assay [1]; more than 16 µg/mL in assay [3]; more than 16 µg/mL in assay [7]; more than 64 µg/mL in assay [8]; more than 64 µg/mL in assay [9].

On to `Cc1cc(-c2ccccc2)ccc1C(=O)NC(Cn1ccnc1)C(=O)c1ccccc1` (stereo not drawn), for which the MIC was more than 16 µg/mL in assay [1]; more than 16 µg/mL in [3]; more than 16 µg/mL in assay [7]; more than 64 µg/mL in assay [8]; more than 64 µg/mL in [9].

With `O=C(NC(Cn1ccnc1)C(=O)c1ccc(F)cc1)c1ccc(-c2ccccc2)cc1` (stereo not drawn), the MIC in assay [1] is 0.25 µg/mL (≈ 0.605 µM); in [2] it was more than 64 µg/mL; in assay [3], 0.06 µg/mL (≈ 0.145 µM); in assay [4], 2 µg/mL (≈ 4.84 µM); in assay [5] it was 2 µg/mL (≈ 4.84 µM); in assay [6], more than 64 µg/mL. For the same compound, the MIC was 0.25 µg/mL (≈ 0.605 µM) in assay [7], 0.25 µg/mL (≈ 0.605 µM) in assay [8], 0.5 µg/mL (≈ 1.21 µM) in [9] and 1 µg/mL (≈ 2.42 µM) in assay [10].

Consider `O=C(NC(Cn1ccnc1)C(=O)c1ccccc1)c1ccc(-c2ccccc2)cc1F` (stereo not drawn), for which the MIC in assay [1] came out at 0.25 µg/mL (≈ 0.605 µM); in assay [2] it was 4 µg/mL (≈ 9.67 µM); in assay [3] it was 0.125 µg/mL (≈ 0.302 µM); in [4], 8 µg/mL (≈ 19.3 µM); in assay [5], 32 µg/mL (≈ 77.4 µM); in assay [6] it was 2 µg/mL (≈ 4.84 µM). For the same compound, the MIC was 0.06 µg/mL (≈ 0.145 µM) in assay [7], 0.125 µg/mL (≈ 0.302 µM) in [8], 0.5 µg/mL (≈ 1.21 µM) in assay [9] and more than 64 µg/mL in [10].

As for `Cc1cccc(-c2ccc(C(=O)NC(Cn3ccnc3)C(=O)c3ccccc3)cc2)c1` (stereo not drawn), the MIC in assay [1] is more than 16 µg/mL; in assay [3], more than 16 µg/mL; in [7], more than 16 µg/mL; in assay [8], more than 64 µg/mL; in assay [9], more than 64 µg/mL.

Consider `O=C(NC(Cn1ccnc1)C(=O)c1ccccc1)c1ccc(-c2cccc(F)c2)cc1` (stereo not drawn), for which the MIC in assay [1] is 0.5 µg/mL (≈ 1.21 µM); in assay [3], 0.25 µg/mL (≈ 0.605 µM); in assay [7], 0.125 µg/mL (≈ 0.302 µM); in assay [8], 1 µg/mL (≈ 2.42 µM); in [9] it was more than 64 µg/mL.

As for `O=C(NC(Cn1cncn1)C(=O)c1ccccc1)c1ccc(-c2ccccc2)cc1` (stereo not drawn), the minimum inhibitory concentration (MIC) came to 2 µg/mL (≈ 5.04 µM) in assay [1], 0.25 µg/mL (≈ 0.631 µM) in assay [3] and 1 µg/mL (≈ 2.52 µM) in assay [7].
